Laboratory results: ChEMBL document CHEMBL5370647 (J Med Chem, 2023)
Converted amounts (≈) assume the structure as drawn.

Assays:
[1] = test system: Mycobacterium tuberculosis; experiment: Antitubercular activity against replicating Mycobacterium tuberculosis H37Rv constitutively expressing GFP assessed as inhibition of bacterial growth under normoxia conditions incubated for 3 weeks by spot assay; assay type: functional; settings: 504 h
[2] = test system: Mycobacterium tuberculosis; experiment: Antitubercular activity against Mycobacterium tuberculosis H37Rv constitutively expressing GFP assessed as inhibition of bacterial growth at 20 uM incubated for 7 days by fluorescence based analysis; assay type: functional; settings: 168 h, time 7 day
[3] = test system: Mycobacterium tuberculosis; experiment: Antitubercular activity against non-replicating Mycobacterium tuberculosis H37Rv constitutively expressing GFP assessed as inhibition of bacterial growth incubated for 7 days under hypoxic condition followed by incubation in aerobic conditions for 1 to 5 days by spot assay; assay type: functional; settings: time 8-12 day
[4] = Metabolic stability of the compound in CD-1 mouse liver microsomes assessed as parent compound remaining at 5 uM preincubated for 5 mins followed by NADPH addition and measured after 30 mins by LC-TOF/MS analysis; assay type: ADME, Microsome; settings: time 35 min, read-out: Stability
Procedure, shortened: (§1)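 Mouse liver microsomes incubated with compound in the presence of NADPH. Read-out is % parent compound remaining after 30 min.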

TGF-beta receptor type-1 = molecular target: T1, TGF-beta receptor type-1 (Homo sapiens, UniProt P36897); experiment: Binding affinity to wild type human partial length TGFBR1 (D179 to M503 residues) expressed in bacterial expression system by KINOMEscan assay
T1 sequence (P36897 whole entry): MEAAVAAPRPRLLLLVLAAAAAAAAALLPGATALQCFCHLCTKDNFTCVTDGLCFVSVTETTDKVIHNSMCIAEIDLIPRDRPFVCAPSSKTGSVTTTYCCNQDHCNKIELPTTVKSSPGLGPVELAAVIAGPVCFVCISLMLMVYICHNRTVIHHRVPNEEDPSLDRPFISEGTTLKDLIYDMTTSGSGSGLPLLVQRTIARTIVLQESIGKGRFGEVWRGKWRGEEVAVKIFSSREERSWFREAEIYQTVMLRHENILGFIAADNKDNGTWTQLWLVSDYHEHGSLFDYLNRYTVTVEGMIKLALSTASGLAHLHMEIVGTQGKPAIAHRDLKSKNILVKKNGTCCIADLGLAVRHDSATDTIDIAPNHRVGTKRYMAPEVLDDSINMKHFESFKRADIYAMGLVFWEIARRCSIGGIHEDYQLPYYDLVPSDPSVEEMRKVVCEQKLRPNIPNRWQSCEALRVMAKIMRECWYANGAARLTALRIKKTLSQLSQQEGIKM

[5] = Metabolic stability of the compound in CD-1 mouse liver microsomes at 5 uM by LC-TOF/MS analysis; assay type: ADME, Microsome; procedure, shortened: as §1
[6] = test system: Mycobacterium tuberculosis; experiment: Antitubercular activity against non-replicating Mycobacterium tuberculosis H37Rv expressing luxCDAB assessed as inhibition of bacterial growth incubated for 7 days under hypoxia conditions followed by incubation in normoxia conditions for 5 days by luminescence based analysis; assay type: functional; settings: 288 h, time 12 day

Row | Structure (SMILES) | MIC50 [6] | MIC90 [6] | further results
1 | Cc1ccc(NC(=O)c2ccnc(N3CCN(C)CC3)c2)cc1-c1ccc(C(=O)NCC2CC2)cc1 | – | – | MIC50 [1]: 4 µM (≈ 1.93 µg/mL); MIC90 [1]: 6 µM (≈ 2.9 µg/mL); inhibition at 20 µM [2]: > 90%
2 | CS(=O)(=O)CCNCc1coc(-c2ccc3ncnc(Nc4ccc(OCc5ccccc5)cc4)c3c2)c1 [GW566221A] | – | – | MIC90 [1]: 3 µM (≈ 1.59 µg/mL); MIC90 [3]: 7 µM (≈ 3.7 µg/mL); inhibition at 20 µM [2]: > 90%
3 | Cc1cccc(-c2nc(Nc3ccc4nc(C)sc4c3)c3ccccc3n2)n1 | < 0.3 µM | 0.3 µM (≈ 0.115 µg/mL) | remaining at 0.5 h, 5 µM [4]: 18%; Kd (TGF-beta receptor type-1): > 10 µM; Stability [5]: Stable
4 | COc1cccc(-c2nc(Nc3ccncc3)c3ccccc3n2)n1 | 5 µM (≈ 1.65 µg/mL) | > 10 µM | –
5 | Cc1cccc(-c2nc(Nc3ccc4nnn(C)c4c3)c3ccccc3n2)n1 | < 0.3 µM | 0.3 µM (≈ 0.11 µg/mL) | remaining at 0.5 h, 5 µM [4]: 15%; Kd (TGF-beta receptor type-1): > 10 µM; Stability [5]: Stable
6 | Fc1cccc(-c2nc(Nc3ccncc3)c3ccccc3n2)c1 | > 10 µM | > 10 µM | –
7 | Cc1cc(-c2nc(Nc3ccncc3)c3ccccc3n2)cs1 | > 10 µM | > 10 µM | –
8 | Cc1cc(Nc2nc(-c3cccc(C)n3)nc3ccccc23)ccn1 | < 0.3 µM | 1.3 µM (≈ 0.426 µg/mL) | –
9 | Cn1ccc(-c2nc(Nc3ccncc3)c3ccccc3n2)n1 | > 10 µM | > 10 µM | –
10 | Cc1cccc(-c2nc(C)cc(Nc3ccncc3)n2)n1 | < 1 µM | > 10 µM | –
11 | Cc1cccc(-c2nc(Nc3ccc4scnc4c3)c3ccccc3n2)n1 | < 0.3 µM | 1.3 µM (≈ 0.48 µg/mL) | Kd (TGF-beta receptor type-1): > 10 µM
12 | Cc1cccc(-c2nc(Nc3ccc4ncsc4c3)c3ccccc3n2)n1 | < 0.3 µM | 1.3 µM (≈ 0.48 µg/mL) | –
13 | Cc1cccc(-c2nc(Nc3ccc4nn[nH]c4c3)c3ccccc3n2)n1 | 1.3 µM (≈ 0.459 µg/mL) | 5 µM (≈ 1.77 µg/mL) | Kd (TGF-beta receptor type-1): > 10 µM
14 | Cc1cccc(-c2cc3ccccc3c(Nc3ccncc3)n2)n1 | 1 µM (≈ 0.312 µg/mL) | > 10 µM | –
15 | Cc1cccc(-c2nc(Nc3ccc4occc4c3)c3ccccc3n2)n1 | < 0.3 µM | 1.3 µM (≈ 0.458 µg/mL) | Kd (TGF-beta receptor type-1): > 10 µM
16 | Cc1cccc(-c2nc(Nc3ccc4ccsc4c3)c3ccccc3n2)n1 | < 0.3 µM | 0.3 µM (≈ 0.111 µg/mL) | remaining at 0.5 h, 5 µM [4]: 8%; Kd (TGF-beta receptor type-1): > 10 µM; Stability [5]: Stable
17 | Cn1cncc1-c1cc2c(Nc3ccc(OCc4ccccc4)cc3)ncnc2cn1 | – | – | MIC50 [1]: 5 µM (≈ 2.04 µg/mL); MIC90 [1]: > 20 µM; inhibition at 20 µM [2]: > 90%
18 | c1ccc2c(Nc3ccncc3)nc(-c3cnccn3)nc2c1 | 1 µM (≈ 0.3 µg/mL) | > 10 µM | –
19 | Clc1cccc(-c2nc(Nc3ccncc3)c3ccccc3n2)c1 | > 10 µM | > 10 µM | –
20 | Cc1cccc(-c2nc(Nc3ccc4c(cnn4C)c3)c3ccccc3n2)n1 | < 0.3 µM | 1.3 µM (≈ 0.476 µg/mL) | remaining at 0.5 h, 5 µM [4]: 9%; Stability [5]: Stable
21 | c1cnc(-c2nc(Nc3ccncc3)c3ccccc3n2)nc1 | 2.5 µM (≈ 0.751 µg/mL) | > 10 µM | –
22 | Cc1cccc(-c2nc(Nc3ccc4ncn(C)c4c3)c3ccccc3n2)n1 | 0.3 µM (≈ 0.11 µg/mL) | > 10 µM | –
23 | Fc1cccc(-c2nc(Nc3ccncc3)c3ccccc3n2)n1 | 1 µM (≈ 0.317 µg/mL) | 5 µM (≈ 1.59 µg/mL) | remaining at 0.5 h, 5 µM [4]: 18%; Stability [5]: Stable
24 | FC(F)(F)c1cccc(-c2nc(Nc3ccncc3)c3ccccc3n2)n1 | 1 µM (≈ 0.367 µg/mL) | 5 µM (≈ 1.84 µg/mL) | remaining at 0.5 h, 5 µM [4]: 29%; Stability [5]: Stable

Row | Structure (SMILES) | MIC50 [6] | MIC90 [6] | further results
25 | CO[C@H]1/C=C/O[C@@]2(C)Oc3c(C)c(O)c4c(O)c(c(/C=N/N5CCN(C)CC5)c(O)c4c3C2=O)NC(=O)/C(C)=C\C=C\[C@H](C)[C@H](O)[C@@H](C)[C@@H](O)[C@@H](C)[C@H](OC(C)=O)[C@@H]1C [RIFAMPIN] | – | – | MIC90 [3]: 0.4 µM (≈ 0.329 µg/mL)
26 | Cc1cccc(-c2nc(Nc3ccc4ncoc4c3)c3ccccc3n2)n1 | 0.3 µM (≈ 0.106 µg/mL) | 5 µM (≈ 1.77 µg/mL) | –
27 | Cc1cccc(-c2nc(Nc3ccc4c(c3)nnn4C)c3ccccc3n2)n1 | < 0.3 µM | 1.3 µM (≈ 0.478 µg/mL) | remaining at 0.5 h, 5 µM [4]: 28%; Kd (TGF-beta receptor type-1): > 10 µM; Stability [5]: Stable
28 | c1cncc(-c2nc(Nc3ccncc3)c3ccccc3n2)c1 | > 10 µM | > 10 µM | –
29 | Cc1cccc(-c2nc(Nc3ccc4ncccc4c3)c3ccccc3n2)n1 | 0.3 µM (≈ 0.109 µg/mL) | 5 µM (≈ 1.82 µg/mL) | –
30 | c1ccc2c(Nc3ccncc3)nc(-c3ccc4c(c3)OCO4)nc2c1 | > 10 µM | > 10 µM | –
31 | COc1cncc(-c2nc(Nc3ccncc3)c3ccccc3n2)n1 | 5 µM (≈ 1.65 µg/mL) | > 10 µM | –
32 | Cc1cccc(-c2nc(Nc3ccncc3)c3cc(O)ccc3n2)n1 | 1 µM (≈ 0.329 µg/mL) | 2.5 µM (≈ 0.823 µg/mL) | remaining at 0.5 h, 5 µM [4]: 20%; Stability [5]: Stable
33 | Cc1cccc(-c2nc(Oc3ccc4scnc4c3)c3ccccc3n2)n1 | < 0.3 µM | 0.3 µM (≈ 0.111 µg/mL) | Kd (TGF-beta receptor type-1): > 10 µM
34 | c1ccc(-c2nc(Nc3ccncc3)c3ccccc3n2)nc1 | 1 µM (≈ 0.299 µg/mL) | 2.5 µM (≈ 0.748 µg/mL) | remaining at 0.5 h, 5 µM [4]: 20%; Stability [5]: Stable
35 | Cc1cccc(-c2nc(N(C)c3ccc4ncsc4c3)c3ccccc3n2)n1 | < 0.3 µM | 1.3 µM (≈ 0.499 µg/mL) | Kd (TGF-beta receptor type-1): > 10 µM
36 | Cc1cccc(-c2nc(Nc3ccc4c(c3)ncn4C)c3ccccc3n2)n1 | 1.3 µM (≈ 0.476 µg/mL) | 5 µM (≈ 1.83 µg/mL) | Kd (TGF-beta receptor type-1): > 10 µM
37 | CSc1cccc(Nc2nc(-c3cccc(C)n3)nc3ccccc23)c1 | < 0.3 µM | 1.3 µM (≈ 0.466 µg/mL) | –
38 | Cc1cccc(-c2nc(Nc3ccc4nn(C)cc4c3)c3ccccc3n2)n1 | < 0.3 µM | 1.3 µM (≈ 0.476 µg/mL) | –
39 | Fc1ccc(-c2c(-c3ccccn3)nc3n2CCS3)cc1 | – | – | MIC50 [1]: 9 µM (≈ 2.68 µg/mL); MIC90 [1]: > 20 µM; inhibition at 20 µM [2]: > 90%
40 | COc1ccc(Nc2nc(-c3cccc(C)n3)nc3ccccc23)cc1 | < 0.3 µM | 1.3 µM (≈ 0.445 µg/mL) | Kd (TGF-beta receptor type-1): > 10 µM
41 | Cc1csc(-c2nc(Nc3ccncc3)c3ccccc3n2)n1 | > 10 µM | > 10 µM | –
42 | Cc1cccc(-c2nc(Oc3ccc4ncsc4c3)c3ccccc3n2)n1 | < 0.3 µM | 0.3 µM (≈ 0.111 µg/mL) | Kd (TGF-beta receptor type-1): > 10 µM
43 | Cc1cccc(-c2nc(Nc3ccc4[nH]ncc4c3)c3ccccc3n2)n1 | < 0.3 µM | 5 µM (≈ 1.76 µg/mL) | remaining at 0.5 h, 5 µM [4]: 9%; Stability [5]: Stable
44 | Cc1cccc(-c2nc(Nc3ccc4[nH]ccc4c3)c3ccccc3n2)n1 | 1.3 µM (≈ 0.457 µg/mL) | 1.3 µM (≈ 0.457 µg/mL) | –
45 | Clc1cccc(-c2nc(Nc3ccncc3)c3ccccc3n2)n1 | < 1 µM | < 1 µM | remaining at 0.5 h, 5 µM [4]: 18%; Stability [5]: Stable
46 | COc1ccc2nc(-c3cccc(C)n3)nc(Nc3ccncc3)c2c1 | < 1 µM | < 1 µM | remaining at 0.5 h, 5 µM [4]: 23%; Stability [5]: Stable
47 | Cc1cccc(-c2cc(Nc3ccncc3)c3ccccc3n2)n1 | 2.5 µM (≈ 0.781 µg/mL) | > 10 µM | –
48 | COc1ccc2c(Nc3ccncc3)nc(-c3cccc(C)n3)nc2c1 | 1 µM (≈ 0.343 µg/mL) | 2.5 µM (≈ 0.858 µg/mL) | remaining at 0.5 h, 5 µM [4]: 12%; Stability [5]: Stable
